Source: ChEMBL document CHEMBL1255554, “9-Dihydroerythromycins as non-antibiotic motilin receptor agonists” (Bioorg Med Chem Lett, 2010)
In brackets after ≈: the same amount, converted by molar mass.

Columns and labels:
[1] = target: Motilin receptor (Oryctolagus cuniculus, UniProt A5A4K8); assay: Agonist activity at motilin receptor in rabbit smooth muscle assessed as increase of muscle contraction; assay type: functional
[2] = tested on: Streptococcus pneumoniae; assay: Antibacterial activity against erythromycin-sensitive Streptococcus pneumoniae ATCC 6301; assay type: functional
Summary of the method: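 Minimal growth inhibitory concentration (MIC) determined against the highly erythromycin-sensitive strain Streptococcus pneumoniae ATCC6301.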

[3] = target: Motilin receptor (Oryctolagus cuniculus) (UniProt A5A4K8); assay: Agonist activity at motilin receptor in rabbit smooth muscle assessed as increase of muscle contraction at EC90 concentration treated three cycles of administration measured after 4th dose; assay type: functional
Chain of Motilin receptor (Oryctolagus cuniculus) (A5A4K8 as listed by the source): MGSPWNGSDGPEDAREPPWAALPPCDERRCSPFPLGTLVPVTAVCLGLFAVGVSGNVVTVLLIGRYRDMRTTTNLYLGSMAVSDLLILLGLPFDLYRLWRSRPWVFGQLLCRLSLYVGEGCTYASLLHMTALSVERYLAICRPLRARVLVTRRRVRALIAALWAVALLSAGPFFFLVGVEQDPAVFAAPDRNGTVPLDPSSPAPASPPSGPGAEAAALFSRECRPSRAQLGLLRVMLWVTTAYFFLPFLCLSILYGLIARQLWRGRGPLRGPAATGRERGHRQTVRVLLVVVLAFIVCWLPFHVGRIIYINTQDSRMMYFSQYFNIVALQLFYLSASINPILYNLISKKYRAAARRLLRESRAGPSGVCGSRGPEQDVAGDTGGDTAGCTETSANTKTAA
Summary of the method: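 Rabbit smooth muscle strip contractility assay. Drug given at its EC90 concentration for three cycles of administration and washout. The contractile response is expressed as % response at the 4th dose.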

[4] = target: hERG (KCNH2) (Homo sapiens, UniProt Q12809); assay: Inhibition of human ERG expressed in HEK cells at 30 uM; assay type: cell-based, HEK293; settings: HEK cells expressing human ERG
Chain of hERG (KCNH2) (Q12809 whole entry): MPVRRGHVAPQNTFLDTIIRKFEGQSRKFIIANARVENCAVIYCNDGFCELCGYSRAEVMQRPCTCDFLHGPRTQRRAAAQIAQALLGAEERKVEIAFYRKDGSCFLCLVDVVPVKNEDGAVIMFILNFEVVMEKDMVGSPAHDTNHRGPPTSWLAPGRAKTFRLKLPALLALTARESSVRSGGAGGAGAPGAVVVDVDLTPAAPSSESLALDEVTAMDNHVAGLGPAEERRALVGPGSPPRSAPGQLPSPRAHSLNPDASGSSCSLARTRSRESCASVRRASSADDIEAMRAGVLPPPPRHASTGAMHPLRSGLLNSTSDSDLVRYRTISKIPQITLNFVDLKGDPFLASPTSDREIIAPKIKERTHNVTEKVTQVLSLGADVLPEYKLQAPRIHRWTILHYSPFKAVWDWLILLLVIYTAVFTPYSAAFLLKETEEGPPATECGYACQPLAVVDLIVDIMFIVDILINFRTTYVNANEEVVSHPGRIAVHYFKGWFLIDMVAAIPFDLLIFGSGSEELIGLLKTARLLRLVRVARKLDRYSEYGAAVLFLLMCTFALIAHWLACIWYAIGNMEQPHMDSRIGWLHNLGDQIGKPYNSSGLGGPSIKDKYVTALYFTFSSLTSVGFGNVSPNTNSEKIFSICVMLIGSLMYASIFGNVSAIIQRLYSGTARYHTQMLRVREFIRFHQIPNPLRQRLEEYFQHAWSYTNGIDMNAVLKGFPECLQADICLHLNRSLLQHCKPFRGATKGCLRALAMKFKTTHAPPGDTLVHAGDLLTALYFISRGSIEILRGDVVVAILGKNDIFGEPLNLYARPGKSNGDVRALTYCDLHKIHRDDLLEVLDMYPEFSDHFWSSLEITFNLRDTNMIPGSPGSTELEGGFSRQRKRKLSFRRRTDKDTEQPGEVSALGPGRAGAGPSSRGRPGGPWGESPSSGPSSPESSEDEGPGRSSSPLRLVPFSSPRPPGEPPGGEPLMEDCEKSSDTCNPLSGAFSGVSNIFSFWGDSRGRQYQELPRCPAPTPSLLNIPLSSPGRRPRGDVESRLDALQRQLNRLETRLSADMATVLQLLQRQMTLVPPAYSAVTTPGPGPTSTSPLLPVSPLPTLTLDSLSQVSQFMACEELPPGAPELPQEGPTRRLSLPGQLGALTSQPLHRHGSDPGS

Chain of Motilin receptor (A5A4K8 whole entry): as the sequence (A5A4K8 as listed by the source) above

SMILES | EC50 [1] [nM] | MIC [2] [µg/mL] | Activity [3] [%] | inhibition at 30 µM [4] [%]
CC[C@H]1OC(=O)[C@H](C)[C@@H](O[C@@H]2C[C@@](C)(OC)[C@@H](O)[C@H](C)O2)[C@H](C)[C@@H](O[C@@H]2O[C@H](C)C[C@H](N(C)CC(N)=O)[C@H]2O)[C@](C)(O)C[C@@H](C)[C@H](O)[C@H](C)[C@@H](O)[C@]1(C)O | > 5000 |  |  | 
CC[C@H]1OC(=O)[C@H](C)[C@@H](O[C@@H]2C[C@@](C)(OC)[C@@H](O)[C@H](C)O2)[C@H](C)[C@@H](O[C@@H]2O[C@H](C)C[C@H](NC(C)C)[C@H]2O)[C@](C)(O)C[C@@H](C)[C@H](O)[C@H](C)[C@@H](O)[C@]1(C)O | > 5000 | > 128 |  | 
CC[C@H]1OC(=O)[C@H](C)[C@@H](O[C@@H]2C[C@@](C)(OC)[C@@H](O)[C@H](C)O2)[C@H](C)[C@@H](O[C@@H]2O[C@H](C)C[C@H](N(C)C3CCC3)[C@H]2O)[C@](C)(O)C[C@@H](C)[C@H](O)[C@H](C)[C@@H](O)[C@H]1C | 300 | > 128 | 71 | 
CC[C@H]1OC(=O)[C@H](C)[C@@H](O[C@@H]2C[C@@](C)(OC)[C@@H](O)[C@H](C)O2)[C@H](C)[C@@H](O[C@@H]2O[C@H](C)C[C@H](N(C)C(C)C)[C@H]2O)[C@](C)(O)C[C@@H](C)[C@H](O)[C@H](C)[C@@H](O)[C@H]1C | 106 | 128 (≈ 171 µM) | 79 | 
CC[C@H]1OC(=O)[C@H](C)[C@@H](O[C@@H]2C[C@@](C)(OC)[C@@H](O)[C@H](C)O2)[C@H](C)[C@@H](O[C@@H]2O[C@H](C)C[C@H](N(C)CCCO)[C@H]2O)[C@](C)(O)C[C@@H](C)[C@H](O)[C@H](C)[C@@H](O)[C@]1(C)O | 700 |  |  | 
CC[C@H]1OC(=O)[C@H](C)[C@@H](O[C@@H]2C[C@@](C)(OC)[C@@H](O)[C@H](C)O2)[C@H](C)[C@@H](O[C@@H]2O[C@H](C)C[C@H](N(C)CCN)[C@H]2O)[C@](C)(O)C[C@@H](C)[C@H](O)[C@H](C)[C@@H](O)[C@]1(C)O | 7300 |  |  | 
CC[C@H]1OC(=O)[C@H](C)[C@@H](O[C@@H]2C[C@@](C)(OC)[C@@H](O)[C@H](C)O2)[C@H](C)[C@@H](O[C@@H]2O[C@H](C)C[C@H](N(C)C3COC3)[C@H]2O)[C@](C)(O)C[C@@H](C)[C@H](O)[C@H](C)[C@@H](O)[C@]1(C)O | 5700 | 32 (≈ 41.1 µM) |  | 
CC[C@H]1OC(=O)[C@H](C)[C@@H](O[C@@H]2C[C@@](C)(OC)[C@@H](O)[C@H](C)O2)[C@H](C)[C@@H](O[C@@H]2O[C@H](C)C[C@H](N(C)CC3(C)CC3)[C@H]2O)[C@](C)(O)C[C@@H](C)[C@H](O)[C@H](C)[C@@H](O)[C@]1(C)O | 2000 | 64 (≈ 81 µM) |  | 
CC[C@H]1OC(=O)[C@H](C)[C@@H](O[C@@H]2C[C@@](C)(OC)[C@@H](O)[C@H](C)O2)[C@H](C)[C@@H](O[C@@H]2O[C@H](C)C[C@H](N(C)C3CCCC3)[C@H]2O)[C@](C)(O)C[C@@H](C)[C@H](O)[C@H](C)[C@@H](O)[C@]1(C)O | > 5000 | 128 (≈ 162 µM) |  | 
CC[C@H]1OC(=O)[C@H](C)[C@@H](O[C@H]2C[C@@](C)(OC)[C@@H](O)[C@H](C)O2)[C@H](C)[C@@H](O[C@@H]2O[C@H](C)C[C@H](N(C)C)[C@H]2O)[C@](C)(O)C[C@@H](C)C(=O)[C@H](C)[C@@H](O)[C@]1(C)O [ERYTHROMYCIN] |  | 0.03 (≈ 0.0409 µM) |  | 
CC[C@H]1OC(=O)[C@H](C)[C@@H](O[C@@H]2C[C@@](C)(OC)[C@@H](O)[C@H](C)O2)[C@H](C)[C@@H](O[C@@H]2O[C@H](C)C[C@H](N(C)C(C)C)[C@H]2O)[C@](C)(O)C[C@@H](C)[C@H](O)[C@H](C)[C@@H](O)[C@]1(C)O | 260 | 32 (≈ 41.9 µM) | 76 | 80
CC[C@H]1OC(=O)[C@H](C)[C@@H](O[C@@H]2C[C@@](C)(OC)[C@@H](O)[C@H](C)O2)[C@H](C)[C@@H](O[C@@H]2O[C@H](C)C[C@H](N(C)CCOC)[C@H]2O)[C@](C)(O)C[C@@H](C)[C@H](O)[C@H](C)[C@@H](O)[C@]1(C)O | 7700 |  |  | 
CC[C@H]1OC(=O)[C@H](C)[C@@H](O[C@@H]2C[C@@](C)(OC)[C@@H](O)[C@H](C)O2)[C@H](C)[C@@H](O[C@@H]2O[C@H](C)C[C@H](N(C)CC(C)(C)O)[C@H]2O)[C@](C)(O)C[C@@H](C)[C@H](O)[C@H](C)[C@@H](O)[C@]1(C)O | 100 | > 128 | 89 | 25
CC[C@H]1OC(=O)[C@H](C)[C@@H](O[C@@H]2C[C@@](C)(OC)[C@@H](O)[C@H](C)O2)[C@H](C)[C@@H](O[C@@H]2O[C@H](C)C[C@H](N(C)CC(O)CO)[C@H]2O)[C@](C)(O)C[C@@H](C)[C@H](O)[C@H](C)[C@@H](O)[C@]1(C)O (stereo not given in full) | 2500 |  |  | 
CC[C@H]1OC(=O)[C@H](C)[C@@H](O[C@@H]2C[C@@](C)(OC)[C@@H](O)[C@H](C)O2)[C@H](C)[C@@H](O[C@@H]2O[C@H](C)C[C@H](N(C)C[C@@H](C)O)[C@H]2O)[C@](C)(O)C[C@@H](C)[C@H](O)[C@H](C)[C@@H](O)[C@H]1C | 280 | > 128 | 89 | 38
C=C(C)CN(C)[C@H]1C[C@@H](C)O[C@@H](O[C@@H]2[C@@H](C)[C@H](O[C@@H]3C[C@@](C)(OC)[C@@H](O)[C@H](C)O3)[C@@H](C)C(=O)O[C@H](CC)[C@@](C)(O)[C@H](O)[C@@H](C)[C@@H](O)[C@H](C)C[C@@]2(C)O)[C@@H]1O | 2400 |  |  | 
CC[C@H]1OC(=O)[C@H](C)[C@@H](O[C@@H]2C[C@@](C)(OC)[C@@H](O)[C@H](C)O2)[C@H](C)[C@@H](O[C@@H]2O[C@H](C)C[C@H](N(C)C[C@H](C)O)[C@H]2O)[C@](C)(O)C[C@@H](C)[C@H](O)[C@H](C)[C@@H](O)[C@]1(C)O | 360 | 128 (≈ 164 µM) | 95 | 16
CC[C@H]1OC(=O)[C@H](C)[C@@H](O[C@@H]2C[C@@](C)(OC)[C@@H](O)[C@H](C)O2)[C@H](C)[C@@H](O[C@@H]2O[C@H](C)C[C@H](N(C)C[C@@H](C)O)[C@H]2O)[C@](C)(O)C[C@@H](C)[C@H](O)[C@H](C)[C@@H](O)[C@]1(C)O | 460 | > 128 | 93 | 
CC[C@H]1OC(=O)[C@H](C)[C@@H](O[C@@H]2C[C@@](C)(OC)[C@@H](O)[C@H](C)O2)[C@H](C)[C@@H](O[C@@H]2O[C@H](C)C[C@H](N(C)CCF)[C@H]2O)[C@](C)(O)C[C@@H](C)[C@H](O)[C@H](C)[C@@H](O)[C@]1(C)O | 3800 |  |  | 
CC[C@H]1OC(=O)[C@H](C)[C@@H](O[C@@H]2C[C@@](C)(OC)[C@@H](O)[C@H](C)O2)[C@H](C)[C@@H](O[C@@H]2O[C@H](C)C[C@H](N(C)CC(C)C)[C@H]2O)[C@](C)(O)C[C@@H](C)[C@H](O)[C@H](C)[C@@H](O)[C@]1(C)O | 363 |  | 81 | 
CC[C@H]1OC(=O)[C@H](C)[C@@H](O[C@@H]2C[C@@](C)(OC)[C@@H](O)[C@H](C)O2)[C@H](C)[C@@H](O[C@@H]2O[C@H](C)C[C@H](N(C)CCO)[C@H]2O)[C@](C)(O)C[C@@H](C)[C@H](O)[C@H](C)[C@@H](O)[C@]1(C)O | 210 | 8 (≈ 10.4 µM) | 86 | 
CC[C@H]1OC(=O)[C@H](C)[C@@H](O[C@@H]2C[C@@](C)(OC)[C@@H](O)[C@H](C)O2)[C@H](C)[C@@H](O[C@@H]2O[C@H](C)C[C@H](N(C)C3CCC3)[C@H]2O)[C@](C)(O)C[C@@H](C)[C@H](O)[C@H](C)[C@@H](O)[C@]1(C)O | 350 | 128 (≈ 165 µM) | 90 | 38
CC[C@H]1OC(=O)[C@H](C)[C@@H](O[C@@H]2C[C@@](C)(OC)[C@@H](O)[C@H](C)O2)[C@H](C)[C@@H](O[C@@H]2O[C@H](C)C[C@H](NC3CCC3)[C@H]2O)[C@](C)(O)C[C@@H](C)[C@H](O)[C@H](C)[C@@H](O)[C@]1(C)O | > 5000 | 16 (≈ 21 µM) |  | 
CC[C@H]1OC(=O)[C@H](C)[C@@H](O[C@@H]2C[C@@](C)(OC)[C@@H](O)[C@H](C)O2)[C@H](C)[C@@H](O[C@@H]2O[C@H](C)C[C@H](N(C)C[C@H](C)O)[C@H]2O)[C@](C)(O)C[C@@H](C)[C@H](O)[C@H](C)[C@@H](O)[C@H]1C | 180 | > 128 | 70 | 
CC[C@H]1OC(=O)[C@H](C)[C@@H](O[C@@H]2C[C@@](C)(OC)[C@@H](O)[C@H](C)O2)[C@H](C)[C@@H](O[C@@H]2O[C@H](C)C[C@H](N(C)CC3CC3)[C@H]2O)[C@](C)(O)C[C@@H](C)[C@H](O)[C@H](C)[C@@H](O)[C@]1(C)O | 310 | 32 (≈ 41.2 µM) |  | 
CC[C@H]1OC(=O)[C@H](C)[C@@H](O[C@@H]2C[C@@](C)(OC)[C@@H](O)[C@H](C)O2)[C@H](C)[C@@H](O[C@@H]2O[C@H](C)C[C@H](N(C)CC(C)(C)O)[C@H]2O)[C@](C)(O)C[C@@H](C)[C@H](O)[C@H](C)[C@@H](O)[C@H]1C | 100 | > 128 | 56 | 
